Experimental data pooled from the literature.
Protocols differ between the studies behind these lines.
Organism: Staphylococcus aureus
Effect on: microbial growth

`C[C@H]1COCCN1c1nc(NCc2cccnc2C(F)(F)F)c2cccnc2n1` has an MIC of 128 µg/mL (broth dilution; MRSA).
For `Cc1ccc2nc(-c3ccc(Cl)cc3)n(Cc3ccccc3)c2c1`, the MIC was 8 µg/mL (broth dilution; ATCC43300 MRSA; drug-resistant strain).
`CN[C@H](CC(C)C)C(=O)N[C@H]1C(=O)N[C@@H](CC(N)=O)C(=O)N[C@H]2C(=O)N[C@H]3C(=O)N[C@H](C(=O)N[C@H](C(=O)O)c4cc(O)cc(O)c4-c4cc3ccc4O)[C@H](O)c3ccc(c(Cl)c3)Oc3cc2cc(c3O[C@@H]2O[C@H](CO)[C@@H](O)[C@H](O)[C@H]2O[C@H]2C[C@](C)(N)[C@H](O)[C@H](C)O2)Oc2ccc(cc2Cl)[C@H]1O` gave an MIC of 1.56 µg/mL (ATCC33591; drug-resistant strain).
With `CO[C@H]1[C@H](O[C@H]([C@H]2O[C@@H](n3ccc(=O)[nH]c3=O)[C@H](O)[C@@H]2O)[C@H](NCCCNC(=O)[C@@H](NC(=O)[C@@H](NC(=O)N[C@H](C(=O)O)C(C)C)[C@@H]2CCN=C(N)N2)[C@@H](OC(=O)CCCCC(C)C)C(C)C)C(=O)O)O[C@H](CN)[C@H]1O` the MIC was > 32 µg/mL (NEWMAN).
The MIC of `Cc1ccc2[nH]c3c(c2c1)CCCC3NCCc1ccc(Br)cc1` (stereo not shown) is reported as 4 µg/mL (broth dilution; MRSA USA300).
For `Clc1ccc(-c2nc3ccccc3[nH]2)c(Cl)c1`, the MIC was 256 µg/mL (broth dilution; ATCC43300 MRSA; drug-resistant strain).
`COC(=O)c1cc(-c2cccc(NC(=O)Nc3ccccc3)c2)on1` has an MIC of > 64 µg/mL (broth dilution; ATCC29213).
`CC1(C)CC[C@]2(C(=O)O)CC[C@]3(C)C(=CC[C@@H]4[C@@]5(C)CC[C@H](O)C(C)(C)[C@@H]5CC[C@]43C)[C@@H]2C1` has an MIC of 256 µg/mL (ATCC25904).
With `N#CC(C#N)=Cc1ccc(O)c(O)c1` the MIC was > 30 µM (NCTC8325).
For `COC(=O)c1cc(-c2cccc(NC(=S)Nc3ccc(F)cc3F)c2)on1`, the MIC was > 64 µg/mL (broth dilution; ATCC29213).
For `Cc1ccc2nc(-c3ccc(Cl)cc3)n(Cc3ccccc3Cl)c2c1`, the MIC was 64 µg/mL (broth dilution; ATCC43300 MRSA; drug-resistant strain).
For `C=CCCCCCCCCC(=O)C(F)(F)P(=O)(O)O`, the MIC was > 200 µg/mL (ATCC33591 MRSA; drug-resistant strain).
`COC(=O)c1cc(-c2cccc(NC(=S)Nc3cc(C(F)(F)F)cc(C(F)(F)F)c3)c2)on1` gave an MIC of 8 to 16 µg/mL (broth dilution; ATCC29213).
With `Clc1ccccc1-c1nc2ccccc2[nH]1` the MIC was 128 µg/mL (broth dilution; ATCC43300 MRSA; drug-resistant strain).
`O=C(CCCCCCCCCCOc1ccccc1)NP(=O)(O)O` gave an MIC of 100 µg/mL (ATCC33591 MRSA; drug-resistant strain).
For `COC(=O)c1cc(-c2cccc(NC(=O)Nc3cccc(Cl)c3Cl)c2)on1`, the MIC was 8 to 16 µg/mL (broth dilution; ATCC29213).
For `Cc1ccc2nc(-c3ccc(F)cc3)[nH]c2c1`, the MIC was 128 µg/mL (broth dilution; ATCC43300 MRSA; drug-resistant strain).
`O=C(Nc1ccc(O)cc1)Nc1ccc(Cl)c(C(F)(F)F)c1` gave an MIC of 100 µM (NCTC8325).
With `CCCCCCC#Cc1cncc(-c2nnc(SCc3cc([N+](=O)[O-])cc([N+](=O)[O-])c3)n2C)c1` the MIC was ≥ 20 µg/mL (MRSA; drug-resistant strain).
